Measurements: article PMC4415852 (Cancer cell, 2015)

Legend:
menin = biological target: T1, menin (Homo sapiens, UniProt O00255); assay: Isothermal Titration Calorimetry, binding to menin; settings: in words
T1 sequence (O00255 1-610): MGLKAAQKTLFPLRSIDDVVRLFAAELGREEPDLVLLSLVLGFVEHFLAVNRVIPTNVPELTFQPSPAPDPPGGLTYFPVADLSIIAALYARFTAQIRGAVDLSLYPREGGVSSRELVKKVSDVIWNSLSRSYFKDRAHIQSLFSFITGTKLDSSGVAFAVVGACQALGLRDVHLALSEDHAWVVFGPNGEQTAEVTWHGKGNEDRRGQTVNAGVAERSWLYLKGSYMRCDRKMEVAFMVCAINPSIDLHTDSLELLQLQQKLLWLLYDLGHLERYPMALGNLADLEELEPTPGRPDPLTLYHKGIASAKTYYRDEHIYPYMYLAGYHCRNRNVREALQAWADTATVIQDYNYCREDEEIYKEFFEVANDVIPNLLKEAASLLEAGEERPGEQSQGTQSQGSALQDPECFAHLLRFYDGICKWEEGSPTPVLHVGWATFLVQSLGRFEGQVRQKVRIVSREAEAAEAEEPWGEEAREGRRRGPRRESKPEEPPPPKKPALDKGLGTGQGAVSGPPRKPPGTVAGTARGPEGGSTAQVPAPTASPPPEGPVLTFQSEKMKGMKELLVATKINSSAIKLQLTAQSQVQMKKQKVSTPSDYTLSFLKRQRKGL

[1] = tested on: murine bone marrow cells (BMC) transformed with the MLL-AF9 oncogene; assay: MTT cell viability assay, MLL-AF9 transformed BMCs; type: cell-based; settings: read-out: half-maximal growth inhibitory concentration (GI50); after 7 days of treatment
Method in brief: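 Leukemia cells were plated and exposed to a test compound titration or 0.25% DMSO at 37 °C for 7 days. On day 4, media was changed, viable cell numbers were reset to the starting density and compound was re-supplied. Viability was read by MTT absorbance at 570 nm from titration curves. n = 4, mean ± SD.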

[2] = tested on: BMCs transformed with the Hoxa9/Meis1 oncogenes (HM-2); assay: MTT cell viability assay, Hoxa9/Meis1 transformed BMCs; type: cell-based, murine; settings: HM-2 BMCs, 7 days
Method in brief: (§1)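 Cells were plated with test compound or 0.25% DMSO and kept at 37 °C for 7 days. At day 4 the media was changed, viable cell numbers were reset to the starting density and compound was re-added. Read-out was MTT with absorbance at 570 nm, from titration curves. Mean ± SD, n = 4. Non-MLL lines were HL-60, NB4 and Jurkat; murine bone marrow cells were Hoxa9/Meis1-transformed.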

[3] = tested on: human leukemia cell lines without MLL translocations; assay: MTT assay, human leukemia cell lines without MLL translocations; type: cell-based; settings: in words
Method in brief: as §1

[4] = tested on: MV4;11 human leukemia cells expressing MLL-AF4; assay: Long term viability study in MV4; type: cell-based; settings: MV4;11, at day 10, first treatment phase
Method in brief: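 Cycle of 10 days exposure to test compound at several concentrations, 10 days wash-out without compound, then 10 further days of re-treatment. Viable cell numbers were normalized to the DMSO control. Values are means of duplicates ± SD. The day-10 read-out is taken from the first exposure phase.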

[5] = biological target: T2, menin-MLL-AF9 interaction (Homo sapiens, UniProt O00255); assay: Co-immunoprecipitation in HEK293 cells transfected with MLL-AF9; type: cell-based; settings: at sub-micromolar concentrations
T2 sequence (O00255 1-610): T1 sequence (O00255 1-610)

[6] = Pharmacokinetic studies in mice; type: in vivo; settings: single intravenous or oral dose
MLL-AF9 leukemia = assay: Bone marrow transplantation model of murine MLL-AF9 leukemia; type: in vivo; settings: for increase of median survival: MI-463 50 mg/kg, MI-503 80 mg/kg, twice daily oral gavage, 10 days
[7] = tested on: MLL leukemia patient samples; assay: Methylcellulose colony forming assay, MLL leukemia primary patient samples; type: cell-based, human; settings: at submicromolar or low micromolar concentrations, 14 days
Method in brief: (§2)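 Primary cells (peripheral blood mononuclear, thawed) were pre-cultured 24 hr in RPMI-1640 with 10% FBS, 1% penicillin/streptomycin, 10 ng/mL human IL-3 and 10 ng/mL IL-6 plus SCF. They were then plated in duplicate at 7.5–15 × 10^4 cells in cytokine-supplemented methylcellulose containing test compound or DMSO. Incubation was 14 days at 37 °C, 5% CO2, followed by iodonitrotetrazolium chloride staining. Colony counts were normalized to DMSO; mean ± SD, n = 2.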

[8] = tested on: control AML patient samples; type: cell-based, human; settings: except at the highest concentration (6 μM) in the AML-9571 sample
Method in brief: as §2

[9] = Tolerability in normal C57BL/6 mice; type: in vivo; settings: 10 days, twice daily oral gavage
Method in brief: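 Normal C57BL/6 mice received test compound or vehicle by oral gavage twice daily for 10 days, the same regimen as the leukemia survival studies. Body weight, organ weight and tissue damage were assessed afterwards.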

[10] = tested on: MV4;11 human MLL leukemia cells; settings: for inhibition of tumor growth: once daily i.p., MI-503 60 mg/kg, MI-463 35 mg/kg, in words
[11] = tested on: MLL leukemia patient samples; assay: Cell viability assay in primary MLL leukemia patient samples; type: cell-based, human; settings: 7 days of treatment, in words
Method in brief: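 Primary AML cells (mononuclear cells from peripheral blood, isolated by density gradient and red cell lysis, frozen in 10% DMSO) were exposed to test compound or 0.25% DMSO vehicle for 7 days. Stains were anti-human CD45, CD34 and CD38, then Annexin V and 7-AAD, with ≥2 × 10^5 events per sample by flow cytometry. Annexin V/7-AAD double negative cells counted as viable, shown as % of DMSO. Blasts were hCD45+. Mean ± SD, n = 2.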

Metabolic stability = type: in vitro ADME; settings: in words

Structure (SMILES)	binding affinity to menin (menin)	GI50 [1] [nM]	effect on cell growth inhibition [2]	growth suppressive activity [3]	GI50 [4] [nM]	inhibition of the menin-MLL-AF9 interaction [5]	oral bioavailability [6]	increase of median survival (MLL-AF9 leukemia)	reduction in colony number [7]	effect on colony formation [8]	body weight, organ weight, tissue damage [9]	reduction in MV4;11 tumor volume ([10]; 60 mg/kg once daily i.p.)	inhibition of tumor growth [10]	body weight loss / tolerability (MLL-AF9 leukemia; MLL-AF9 leukemia mice, 10 days of treatment, twice daily p.o.)	effect on cell growth and blast population [11]	metabolic stability (Metabolic stability)
Cc1c(CN2CCC(Nc3ncnc4sc(CC(F)(F)F)cc34)CC2)ccc2c1cc(C#N)n2Cc1cn[nH]c1 [MI-503]	low nanomolar	220	no effect	only a minimal effect	200	effectively inhibit	75%	~ 45%	over 50%	little effect	no decrease in body weight, organ weight or tissue damage	over 80%	strong inhibition	–	–	–
Cc1c(CN2CCC(Nc3ncnc4sc(CC(F)(F)F)cc34)CC2)ccc2[nH]c(C#N)cc12 [MI-463]	–	–	no effect	only a minimal effect	–	–	~ 45%	~ 70%	over 50%	little effect	no decrease in body weight, organ weight or tissue damage	–	strong inhibition	no significant body weight loss	marked decrease	–
CC1(C)CN=C(N2CCN(c3ncnc4sc(CC(F)(F)F)cc34)CC2)S1 [MI-2-2]	–	–	–	–	–	–	–	–	–	–	–	–	–	–	–	very poor
